According to ChEMBL document CHEMBL3877264, “Quinolidene-rhodanine conjugates: Facile synthesis and biological evaluation” (Eur J Med Chem, 2017):
Converted amounts (≈) assume the structure as drawn.

What was measured:
Type in all cases: functional
Pseudomonas fluorescens [1] = assay: Growth inhibition of Pseudomonas fluorescens NCIM 2036 at 3 ug/ml measured after 8 hrs relative to control; conditions: NCIM 2036, 8 h, read-out: GI
Outline: (§1)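 Bacteria grown in LB at 37 °C and 180 rpm to OD 1. Compounds added to wells, then 0.1% inoculum of 1 OD culture (620 nm). Growth read as OD at 620 nm after 8 h for gram-negative and after 12 h for gram-positive strains.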

Candida albicans = assay: Antifungal activity against Candida albicans NCIM 3471 by standard agar method
Outline: (§2)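 MICs determined by standard agar method; DMSO as solvent control.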

Bacillus subtilis [2] = assay: Antibacterial activity against Bacillus subtilis NCIM 2079 measured after 12 hrs; conditions: NCIM 2079, 12 h; outline: as §1
Escherichia coli [3] = assay: Antibacterial activity against Escherichia coli NCIM 2688 measured after 8 hrs; conditions: NCIM 2688, 8 h; outline: as §1
Staphylococcus aureus [4] = assay: Antibacterial activity against of Staphylococcus aureus NCIM 2010 measured after 12 hrs; conditions: NCIM 2010, 12 h; outline: as §1
Escherichia coli [5] = assay: Growth inhibition of Escherichia coli NCIM 2688 at 30 ug/ml measured after 8 hrs relative to control; conditions: NCIM 2688, 8 h, read-out: GI; outline: as §1
[6] = test system: Mycobacterium tuberculosis; assay: Growth inhibition of Mycobacterium bovis BCG ATCC 35743 at dormant stage at 30 ug/ml measured after 12 days by nitrate reductase dye based two fold dilution method relative to control; conditions: BCG str. ATCC 35743, 288 h, read-out: GI
Outline: (§3)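 M. bovis BCG was grown in Dubos medium and assayed in Mycobacterium pheli minimal medium (pH 6.6), with compounds from DMSO stocks. Incubation lasted 8 days for active and 12 days for dormant cultures. Viability was read by nitrate reductase at 540 nm against cell-free blanks, with vehicle set as 100% growth. Primary screen was at 30, 10 and 3 µg/ml, in triplicate, mean ± SD. MIC was taken from dose-response curves.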

Bacillus subtilis [7] = assay: Growth inhibition of Bacillus subtilis NCIM 2079 at 3 ug/ml measured after 12 hrs relative to control; conditions: NCIM 2079, 12 h, read-out: GI; outline: as §1
[8] = test system: Mycobacterium tuberculosis; assay: Growth inhibition of Mycobacterium bovis BCG ATCC 35743 at active stage measured after 8 days by nitrate reductase dye based two fold dilution method; conditions: BCG str. ATCC 35743, 192 h; outline: as §3
Bacillus subtilis [9] = assay: Growth inhibition of Bacillus subtilis NCIM 2079 at 30 ug/ml measured after 12 hrs relative to control; conditions: NCIM 2079, 12 h, read-out: GI; outline: as §1
Pseudomonas fluorescens [10] = assay: Growth inhibition of Pseudomonas fluorescens NCIM 2036 at 30 ug/ml measured after 8 hrs relative to control; conditions: NCIM 2036, 8 h, read-out: GI; outline: as §1
Staphylococcus aureus [11] = assay: Growth inhibition of Staphylococcus aureus NCIM 2010 at 10 ug/ml measured after 12 hrs relative to control; conditions: NCIM 2010, 12 h, read-out: GI; outline: as §1
[12] = test system: Mycobacterium tuberculosis; assay: Growth inhibition of Mycobacterium bovis BCG ATCC 35743 at dormant stage at 3 ug/ml measured after 12 days by nitrate reductase dye based two fold dilution method relative to control; conditions: BCG str. ATCC 35743, 288 h, read-out: GI; outline: as §3
Aspergillus niger = assay: Antifungal activity against Aspergillus niger NCIM 1196 by standard agar method; outline: as §2
[13] = Antifungal activity against Cryptococcus neoformans NCIM 576 by standard agar method; outline: as §2
Aspergillus flavus = assay: Antifungal activity against Aspergillus flavus NCIM 539 by standard agar method; outline: as §2
Bacillus subtilis [14] = assay: Growth inhibition of Bacillus subtilis NCIM 2079 at 10 ug/ml measured after 12 hrs relative to control; conditions: NCIM 2079, 12 h, read-out: GI; outline: as §1
Escherichia coli [15] = assay: Growth inhibition of Escherichia coli NCIM 2688 at 10 ug/ml measured after 8 hrs relative to control; conditions: NCIM 2688, 8 h, read-out: GI; outline: as §1
Escherichia coli [16] = assay: Growth inhibition of Escherichia coli NCIM 2688 at 3 ug/ml measured after 8 hrs relative to control; conditions: NCIM 2688, 8 h, read-out: GI; outline: as §1
[17] = test system: Mycobacterium tuberculosis; assay: Growth inhibition of Mycobacterium bovis BCG ATCC 35743 at dormant stage at 10 ug/ml measured after 12 days by nitrate reductase dye based two fold dilution method relative to control; conditions: BCG str. ATCC 35743, 288 h, read-out: GI; outline: as §3
[18] = Antifungal activity against Fusarium oxysporum NCIM 1332 by standard agar method; outline: as §2
Staphylococcus aureus [19] = assay: Growth inhibition of Staphylococcus aureus NCIM 2010 at 30 ug/ml measured after 12 hrs relative to control; conditions: NCIM 2010, 12 h, read-out: GI; outline: as §1
[20] = test system: Mycobacterium tuberculosis; assay: Growth inhibition of Mycobacterium tuberculosis H37Ra ATCC 25177 at dormant stage measured after 12 days by XTT dye based two fold dilution method; conditions: H37Ra ATCC 25177, 288 h
Outline: (§4)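 MTB H37Ra was grown in Dubos medium, then exposed in Mycobacterium pheli minimal medium (pH 6.6) to compounds dissolved in DMSO. The assay ended on day 8 (active) or day 12 (dormant). Viable cells were measured by XTT reduction menadione assay at 470 nm, blank-corrected, relative to vehicle control. Triplicates were expressed as mean ± SD. MIC came from dose-response curves.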

[21] = test system: Mycobacterium tuberculosis; assay: Growth inhibition of Mycobacterium tuberculosis H37Ra ATCC 25177 at active stage measured after 8 days by XTT dye based two fold dilution method; conditions: H37Ra ATCC 25177, 192 h; outline: as §4
Pseudomonas fluorescens [22] = assay: Antibacterial activity against Pseudomonas fluorescens NCIM 2036 measured after 8 hrs; conditions: NCIM 2036, 8 h; outline: as §1
Pseudomonas fluorescens [23] = assay: Growth inhibition of Pseudomonas fluorescens NCIM 2036 at 10 ug/ml measured after 8 hrs relative to control; conditions: NCIM 2036, 8 h, read-out: GI; outline: as §1
Staphylococcus aureus [24] = assay: Growth inhibition of Staphylococcus aureus NCIM 2010 at 3 ug/ml measured after 12 hrs relative to control; conditions: NCIM 2010, 12 h, read-out: GI; outline: as §1
[25] = test system: Mycobacterium tuberculosis; assay: Growth inhibition of Mycobacterium bovis BCG ATCC 35743 at dormant stage measured after 12 days by nitrate reductase dye based two fold dilution method; conditions: BCG str. ATCC 35743, 288 h; outline: as §3

Compound | inhibition of growth at 3 µg/mL (Pseudomonas fluorescens [1]) [%] | MIC (Candida albicans) [µg/mL] | MIC (Bacillus subtilis [2]) [µg/mL] | MIC (Escherichia coli [3]) [µg/mL] | MIC (Staphylococcus aureus [4]) [µg/mL] | inhibition of growth at 30 µg/mL (Escherichia coli [5]) [%] | inhibition of growth at 30 µg/mL [6] [%] | inhibition of growth at 3 µg/mL (Bacillus subtilis [7]) [%] | IC50 [8] [µg/mL] | IC90 [8] [µg/mL] | inhibition of growth at 30 µg/mL (Bacillus subtilis [9]) [%] | inhibition of growth at 30 µg/mL (Pseudomonas fluorescens [10]) [%] | inhibition of growth at 10 µg/mL (Staphylococcus aureus [11]) [%] | inhibition of growth at 3 µg/mL [12] [%] | MIC (Aspergillus niger) [µg/mL] | MIC [13] [µg/mL] | MIC (Aspergillus flavus) [µg/mL] | inhibition of growth at 10 µg/mL (Bacillus subtilis [14]) [%] | inhibition of growth at 10 µg/mL (Escherichia coli [15]) [%] | inhibition of growth at 3 µg/mL (Escherichia coli [16]) [%] | other results
Cc1ccc2nc(Cl)c(/C=C3\SC(=S)N(CCC(=O)O)C3=O)cc2c1 | 5.35 | 50 (≈ 127 µM) | > 30 | > 30 | > 30 | -49 | -14.8 | -20.6 | > 30 | > 30 | -31.1 | -6.24 | -13.6 | -7.58 | 100 (≈ 255 µM) | 175 (≈ 445 µM) | 150 (≈ 382 µM) | -25.6 | -47.6 | -37.5 | inhibition of growth at 10 µg/mL [17]: -7.25%; MIC [18]: 100 µg/mL (≈ 255 µM); inhibition of growth at 30 µg/mL (Staphylococcus aureus [19]): -19.6%; IC50 [20]: > 30 µg/mL; IC90 [20]: > 30 µg/mL; IC50 [21]: > 30 µg/mL; IC90 [21]: > 30 µg/mL; MIC (Pseudomonas fluorescens [22]): > 30 µg/mL; inhibition of growth at 10 µg/mL (Pseudomonas fluorescens [23]): 1.64%; inhibition of growth at 3 µg/mL (Staphylococcus aureus [24]): -9.82%; IC50 [25]: > 30 µg/mL; IC90 [25]: > 30 µg/mL
O=C(O)CCN1C(=O)/C(=C/c2cc3ccccc3nc2Cl)SC1=S | -48 | 100 (≈ 264 µM) | > 30 | > 30 | > 30 | -59 | 49.1 | 3 | > 30 | > 30 | 6.41 | -6.76 | -20.6 | -3.3 | 75 (≈ 198 µM) | 50 (≈ 132 µM) | 50 (≈ 132 µM) | 6.32 | -52.5 | -47.5 | inhibition of growth at 10 µg/mL [17]: -18.9%; MIC [18]: 125 µg/mL (≈ 330 µM); inhibition of growth at 30 µg/mL (Staphylococcus aureus [19]): -22.9%; IC50 [20]: > 30 µg/mL; IC90 [20]: > 30 µg/mL; IC50 [21]: > 30 µg/mL; IC90 [21]: > 30 µg/mL; MIC (Pseudomonas fluorescens [22]): > 30 µg/mL; inhibition of growth at 10 µg/mL (Pseudomonas fluorescens [23]): -0.29%; inhibition of growth at 3 µg/mL (Staphylococcus aureus [24]): -28.2%; IC50 [25]: > 30 µg/mL; IC90 [25]: > 30 µg/mL
